# Source: ChEMBL document CHEMBL3739266, “Synthesis and pharmacological evaluation of some new fluorine containing hydroxypyrazolines as potential anticancer and antioxidant agents” (Eur J Med Chem, 2015)
# Legend:
# [1] = Antioxidant activity assessed as DPPH free radical scavenging activity at 50 ug/ml after 30 mins by spectrophotometric assay; assay type: physicochemical; details: 0.5 h
# Procedure, shortened: (§1)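 Test samples at 25, 50 and 100 μg/mL in methanol, 1 mL added to 4 mL of 0.004% (w/v) methanolic DPPH. Scavenging expressed as percent inhibition relative to a control with all reagents except test compound. Ascorbic acid served as reference antioxidant.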
# [2] = Antioxidant activity assessed as DPPH free radical scavenging activity at 25 ug/ml after 30 mins by spectrophotometric assay; assay type: physicochemical; details: 0.5 h; procedure, shortened: as §1
# [3] = Antioxidant activity assessed as DPPH free radical scavenging activity at 100 ug/ml after 30 mins by spectrophotometric assay; assay type: physicochemical; details: 0.5 h; procedure, shortened: as §1
# [4] = Antioxidant activity assessed as DPPH free radical scavenging activity after 30 mins by spectrophotometric assay; assay type: physicochemical; procedure, shortened: as §1
# [5] = system: MDA-MB-231; assay: Cytotoxicity against human MDA-MB-231 cells assessed as growth inhibition after 48 hrs by MTT assay; assay type: functional, cell-based; details: MDA-MB-231, 48 h
# Procedure, shortened: (§2)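 MTT colorimetric assay in 96-well plates. Cells exposed to compounds for 48 h, then tetrazolium reduction to formazan was read as absorbance. IC50 taken from plotted dose–response curves. Values are mean ± SD of three independent experiments. Doxorubicin served as positive control.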
# [6] = system: Vero; assay: Cytotoxicity against African green monkey Vero cells assessed as growth inhibition after 48 hrs by MTT assay; assay type: cell-based; details: Chlorocebus sabaeus; procedure, shortened: as §2
inhibition (INH) [1] [%],inhibition (INH) [2] [%],inhibition (INH) [3] [%],IC50 [4] [µg/mL],SMILES,IC50 [5] [nM],IC50 [6] [nM]
83.52,82.39,87.22,15.17,O=C1O[C@H]([C@@H](O)CO)C(O)=C1O [ASCORBIC ACID],,
,,,,COc1cccc2c1C(=O)c1c(O)c3c(c(O)c1C2=O)C[C@@](O)(C(=O)CO)C[C@@H]3O[C@H]1C[C@H](N)[C@H](O)[C@H](C)O1 [DOXORUBICIN],910,> 100000
